Measurements gathered from unrelated publications.
Protocols differ between the studies behind these lines.
Target: Myotonin-protein kinase (DMPK, Homo sapiens, UniProt Q09013)

SMILES | effect on | action | technique | concentration | quantity | result
Cc1nc(C2CCN(C(=O)c3ccc(OC(F)(F)F)cc3N)CC2)c2ncc(N3CCN(C)CC3)cc2n1 | cell-free assay |  | competition with immobilised ligand | 1 µM | remaining binding | 100%
COc1cc(Cl)c(C(=O)N[C@@H](CN[C@H]2CC[C@@H](N)CC2)Cc2ccc(C#N)cc2)cc1-c1ccc(CN[C@H](C)c2ccc(C)cc2)o1 | enzyme activity | inhibitor |  | 1 µM | remaining activity | 100%
O=C(O)[C@H]1[C@H](Cn2nnc3ccccc3c2=O)CC[C@@H]1C(=O)c1ccc(OCCC2CCOCC2)cc1 | cell-free assay |  | competition with immobilised ligand | 1 µM | remaining binding | 83%
C=CC(=O)Nc1cc(Nc2nccc(Nc3cc(Cl)c(F)cc3C(C)(C)O)n2)c(OC)cc1N1CC[C@@H](N(C)C)C1 | enzyme activity | inhibitor |  | 1 µM | inhibition | 11%
CCCOc1ccc(OC)c(F)c1C(=O)c1ccc(C(=O)N[C@@H]2CNC[C@H]2NC(=O)c2ccc3[nH]ncc3c2)cc1 | enzyme activity | inhibitor |  | 10 µM | remaining activity | 93%
Cc1ccc(NC(=O)c2ccc(C)c(C(F)(F)F)c2)cc1C#Cc1nn(C2CCC(O)CC2)c2ncnc(N)c12 (stereo not shown) | cell-free assay |  |  | 10 µM | remaining signal | 91%
O=C1NC(=O)c2cc(Nc3ccc(F)cc3)c(Nc3ccc(F)cc3)cc21 | cell-free assay |  |  | 0.5 µM | remaining signal | 108%
Cn1c2c(c3ccc(Cl)c(Cl)c31)C(C#N)C(C)(C)NC2=O (stereo not shown) | thermal stability |  | DSF | 10 µM | ΔTm | 0.4 °C
CN(C)C(=O)Cn1cc(-c2nc([C@@](C)(c3ccc(-c4cnc(N)nc4)cc3)C3CC3)no2)cn1 | cell-free assay |  | competition with immobilised ligand | 1 µM | remaining binding | 100%
COc1cc2c(Nc3ccc(Br)cc3F)ncnc2cc1OCC1CCN(C)CC1 | cell-free assay |  |  | 0.5 µM | remaining signal | 94.6%
CNC(=O)c1cc(Oc2ccc(NC(=O)Nc3ccc(Cl)c(C(F)(F)F)c3)cc2)ccn1 | enzyme activity | inhibitor |  | 10 µM | inhibition | -16%
O=C(Nc1cnn(-c2csc(C(=O)NC3COC3)c2)c1)Nc1ccccc1Cl | enzyme activity | inhibitor |  | 5 µM | remaining activity | 102%
COc1ccc2c(O[C@@H]3C[C@H]4C(=O)N[C@]5(C(=O)O)CC5/C=C\CCCCC[C@H](NC(=O)OC5CCCC5)C(=O)N4C3)cc(-c3csc(NC(=O)C(C)C)n3)nc2c1C (stereo partly shown) | cell-free assay |  | competition with immobilised ligand | 1 µM | remaining binding | 83%
CC(C)(C)c1nc(-c2cccc(NS(=O)(=O)c3c(F)cccc3F)c2F)c(-c2ccnc(N)n2)s1 | enzyme activity | inhibitor | radiometric | 1 µM | remaining activity | 103%
N#CCCc1ccc2c(c1)-c1[nH]c3ccc([N+](=O)[O-])cc3c1CC(=O)N2 | cell-free assay |  |  | 0.5 µM | remaining signal | 89.8%
O=C(NCc1ncc(C(F)(F)F)cc1Cl)c1ccc2c(c1)C1(CCS(=O)(=O)CC1)[C@@H](C1CC1)N2S(=O)(=O)c1ccc(F)cc1 | cell-free assay |  | competition with immobilised ligand | 1 µM | remaining binding | 86%
Cc1cc(NC(=O)c2cccc3cc(-c4cccc5[nH]nc(N)c45)ccc23)ccc1F | enzyme activity | inhibitor |  | 0.1 µM | activity vs control | 99%
Cn1c2c(Cl)c(Cl)ccc2c2cn[nH]c(=O)c21 | thermal stability |  | DSF | 10 µM | ΔTm | 0.4 °C
CCCS(=O)(=O)Nc1ccc(F)c(C(=O)c2c[nH]c3ncc(-c4ccc(Cl)cc4)cc23)c1F | enzyme activity | inhibitor |  | 1 µM | inhibition | < 10%
Cn1c2c(c3ccc(Cl)c(Cl)c31)C(C#N)C1(CCOCC1)NC2=O (stereo not shown) | thermal stability |  | DSF | 10 µM | ΔTm | 0 °C
Cc1ccc(Nc2nccc(N(C)c3ccc4c(C)n(C)nc4c3)n2)cc1S(N)(=O)=O | enzyme activity | inhibitor |  | 0.3 µM | inhibition | -15%
c1ccc(N2CCN(Cc3nc4ccccc4[nH]3)CC2)nc1 | binding |  | competition with immobilised ligand | 1 µM | remaining binding | 100%
Cn1c2c(c3ccc(Cl)c(Cl)c31)C(C#N)C1(CCN(C(=O)OC(C)(C)C)CC1)NC2=O (racemic) | thermal stability |  | DSF | 10 µM | ΔTm | -0.5 °C
CCN(CC)CCNC(=O)c1c(C)[nH]c(/C=C2\C(=O)Nc3ccc(F)cc32)c1C | enzyme activity | inhibitor |  | 10 µM | inhibition | -5%
CS(=O)(=O)NCC[C@H](NC(=O)c1cncc2c1cnn2-c1ccc(F)cc1)c1ccnc(S(C)(=O)=O)c1 | cell-free assay |  | competition with immobilised ligand | 1 µM | remaining binding | 100%
CCC1(CC)NC(=O)c2c(c3ccc(Cl)c(Cl)c3n2C)C1C#N (stereo not shown) | thermal stability |  | DSF | 10 µM | ΔTm | 0.2 °C
O=C(O)c1cc(-c2ccc(C3CCNCC3)cc2)c2ccc(-c3ccc(C(F)(F)F)cc3)cc2c1 | cell-free assay |  | competition with immobilised ligand | 1 µM | remaining binding | 100%
Cn1c2c(Cl)c(Cl)ccc2c2cc(N)[nH]c(=O)c21 | thermal stability |  | DSF | 10 µM | ΔTm | 0.1 °C
